Most compounds without a hit are left out; they make up all but 0.94% or so of the library.
Arr AP2 block – inhibitors of beta-arrestin/AP2 binding, primary screen, biochemical, GPCR trafficking, flow cytometry. beta-arrestin 1 C-terminal peptide binding to AP2 beta2-adaptin appendage (human). FITC-arrestin peptide / GST-AP2 beads; AP2 beta2 appendage carries R879A mutation. inhibition, % at 10 µM. 0.31% of 340,000 active. AID 504490, 2011;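 active = inhibition above a set limit, near 3 SD of compounds lacking own fluorescence, cut at about 54% in these data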;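 note: plate controls were DMSO wells for no effect and 5 µM unlabelled arrestin peptide for full effect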
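System: GST-AP2 R879A bound to glutathione beads, E. coli-expressed. Also added: 50 nM FITC-arrestin peptide. Schedule: compound with beads 12 min RT, then probe 1 h RT. Signal: bead flow cytometry, FITC channel. Read-out basis: percent response.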
GalR3 antagonist – GalR3 antagonists in HEK293 cells, primary screen, cell-based, fluorescence readout | HEK293 GalR3-CNG cAMP membrane potential fluorescence; galR3 body fused to GalR1 C-terminus | inhibition, % at 3 µM | 0.44% of 360,000 active | AID 651719, 2012;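 active = inhibition above the screen-wide average plus 3 SD, cut at about 13% in these data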;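 note: forskolin and galanin both at EC90 stimulate the cells; cAMP rise reported by CNG channel membrane potential dye signal; 0% = forskolin plus galanin with DMSO and 100% = forskolin alone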
Target sequence (O60755 1-299 limits assumed): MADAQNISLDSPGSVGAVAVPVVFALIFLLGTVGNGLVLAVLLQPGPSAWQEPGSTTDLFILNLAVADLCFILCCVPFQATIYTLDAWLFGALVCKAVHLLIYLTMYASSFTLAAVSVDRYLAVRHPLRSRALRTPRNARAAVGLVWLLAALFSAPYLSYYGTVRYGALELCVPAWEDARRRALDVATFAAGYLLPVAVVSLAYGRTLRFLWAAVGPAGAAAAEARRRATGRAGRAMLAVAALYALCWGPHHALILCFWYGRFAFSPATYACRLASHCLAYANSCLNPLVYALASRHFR
NPR2 activator – human GC-B receptor activators, primary screen, HEK293 GC-B cells, cGMP TR-FRET, EC30 CNP; 0% at EC30 CNP, 100% saturating CNP; activation, % at 10 µM; AID 1920062, 2024; 0.11% of 370,000 active;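 active = activation at 10 µM reaching about 35% in either raw or pattern-adjusted values, limit read from the data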
NPR1 activator – GC-A stimulated cGMP production enhancers – HEK293 GC-A cells, cGMP TR-FRET, EC30 ANP, primary screen. 0.14% of 370,000 active. AID 1671463, 2021. 0% at EC30 ANP, 100% saturating ANP. activation, % at 10 µM. Atrial natriuretic peptide receptor 1 (Homo sapiens), P16066; in the data active = activation above about 40%
GalR3 conf – GalR3 antagonist hit confirmation, cell-based, fluorescence, triplicate; shares compounds with GalR3 antagonist; HEK293 GalR3 CNG cAMP biosensor, membrane potential fluorescence; galR3 fused to GalR1 carboxy tail; challenged with forskolin and galanin at EC90; inhibition, % at 3 µM; 59% of 1,600 active;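 active = inhibition above the primary screen's cutoff, the mean inhibition of all screened compounds plus 3 SD, cut at about 13% in these data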;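 note: 0% = forskolin plus galanin and 100% = forskolin alone with DMSO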
HEK-CNG parental – nonspecific cAMP agonists in parental HEK-CNG cells, counter-screen for GalR3 antagonist project, cell-based, fluorescence, high throughput | shares compounds with GalR3 antagonist | HEK293-CNG parental cells, cAMP membrane potential fluorescence; normalised: DMSO wells 0%, forskolin wells 100% | activation, % at 3 µM | 10% of 1,600 active | AID 652268, 2013; in the data active = activation above about 1.3%
Active calls of the source: *; x = no result shown.

SMILES	Arr AP2 block	GalR3 antagonist	NPR2 activator	NPR1 activator	GalR3 conf	HEK-CNG parental
CCOc1cc(OCC)cc(C(=O)N2CCC[C@@H]2C(=O)N2CCC[C@H]2C(=O)NCc2ccccc2)c1	x	-4	-15	-6	x	x
Cc1cccc(Cl)c1NC(=O)N1CCCN(c2nc3ccc(Cl)cc3s2)CC1	29	82*	-5	-6	103*	0
S=C(NCC1CCCCC1)OC1CCC12CCC(c1ccccc1)CC2 (centres undefined)	x	x	-1	6	x	x
NC(=O)c1ncn([C@@H]2O[C@H](C(=O)N[C@H](Cc3c[nH]c4ccccc34)C(=O)N3CCN(C(=O)N4CCOCC4)CC3)[C@@H](O)[C@H]2O)n1	x	-8	6	3	x	x
CCOc1cc(/C=N/N=C(N)N)ccc1OCc1ccc(Cl)cc1	6	12	-1	-4	x	x
CCC(=O)OCCNc1cc(SCCC(=O)OC)c2nonc2c1[N+](=O)[O-]	32	4	-1	7	x	x
CCOC(=O)c1c(C)c2c(n1C)CCC/C2=N\O	15	66*	5	12	32*	0
CCSc1nnc(N2C(=O)C(O)=C(C(=O)c3ccco3)C2c2cccc(OC)c2)s1 (centres undefined)	-2	14*	2	0	6	0
Cc1cc(N2CCN(C(=O)OC(C)(C)C)C[C@@H]2C)ccc1Br	x	-7	4	4	x	x
C[C@H]1CN=C2N(CCNC(=O)CCC3CCCCC3)[C@H](Cc3ccc(O)cc3)CN21	12	17*	-1	-1	2	0
Cc1ccnc(NC(=O)CSc2ccc3c(c2)OCCO3)c1	-2	-7	-2	6	x	x
c1cncc(-c2nnc3sc(C4CCCCC4)nn23)c1	-6	x	1	1	4	0
CCN1/C(=C/c2ccc3cc(C)cc(C)c3[n+]2CC)Sc2cc(C)ccc21	-55	49*	-23	-45	58*	9.7*
O=S(=O)(NCC1CCCO1)c1ccc(-c2ccc(S(=O)(=O)NCC3CCCO3)cc2)cc1 (centres undefined)	6	97*	0	3	106*	-1
C[C@@H]1ON(C)[C@H]2C[C@H]3c4[nH]c5c(-c6ccccc6)cccc5c4CCN3C[C@@H]12	x	-8	-8	0	x	x
O=C(C(=O)N1CCC(CNS(=O)(=O)c2cc(C(F)(F)F)cc(C(F)(F)F)c2)CC1)c1cccs1	x	-1	1	1	x	x
COc1cc(C(=O)N/N=C/c2sccc2C)cc(OC)c1OC	11	14*	2	-4	9	1.8*
O=C(NCCc1ccc(C(F)(F)F)cc1)C1CCC(=O)N(CCc2cccc(F)c2)C1 (centres undefined)	-11	0	3	-3	x	x
COc1ccccc1OCC(=O)N/N=C/c1cccc2cccnc12	41	-1	3	3	x	x
Cc1ccc2c(c1)-c1c(cnn1CC(=O)NCCc1ccc(Cl)cc1)CO2	x	x	-9	-13	x	x
Nc1[nH]c(C(=O)c2ccccc2)c(-c2ccc(Cl)cc2)c1C(=O)c1c[nH]c2ccc(F)cc12	x	-5	-1	-7	x	x
Cc1ccccc1N1CCN(C(=O)CN2C(=O)CC(C)(C)S(=O)(=O)c3ccccc32)CC1	x	x	0	3	x	x
CCOC(=O)c1ccc(NC(=O)c2ccc(C)c(S(=O)(=O)N3CCOCC3)c2)cc1	-7	98*	1	-1	107*	0

Screening data as filed in PubChem BioAssay.
